Results as given in ChEMBL document CHEMBL1132627, “Synthesis and biological evaluation of boron-containing polyamines as potential agents for neutron capture therapy of brain tumors” (J Med Chem, 1999).
Values joined by “and” are separate entries in the source; they are usually repeats but may differ in a detail not shown here. Equal entries are not always repeated. Each block holds one compound with its values, some of them ahead of it.

Columns and labels:
Mus musculus [1] = test: In vivo biodistribution in mice liver bearing intracerebral GL261 gliomas at the dose of 10 microg of boron/g/day; format: ADME, organism-based
How it was run: (§1)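 C57Bl/6 mice implanted stereotactically in brain (2.5–3.0 mm deep) with 10^5 GL261 cells in serum-free DMEM with 1.5% agarose. Polyamine-deficient diet and 2% DFMO water for 3 days, then Alzet pump infusion at 10 μg boron/g per day for 3 days with diet and DFMO continued. Five mice; tissue boron by DCP-AES, mean ± SD.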

Nucleic Acid = test: Concentration required to decrease the fluorescence of the ethidium bromide-calf thymus DNA complex by 50%; format: nucleic-acid assay, Bos taurus
How it was run: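 Calf thymus DNA (10 μg) in 2 mM HEPES, 10 μM EDTA, 9.4 mM NaCl, pH 7.0, with 1.6 μM ethidium bromide. Polyamine added stepwise in aliquots. Fluorescence read at excitation 546 nm and emission 598 nm. IC50 is the concentration that lowers complex fluorescence by 50%.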

Mus musculus [2] = test: In vivo biodistribution in mice kidney bearing intracerebral GL261 gliomas at the dose of 10 microg of boron/g/day; format: ADME, organism-based; how it was run: as §1
[3] = In vitro cellular uptake by F98 glioma cells after 48 hr incubation in the presence of 5.1 micro g of B/mL media concentration; format: functional, Rattus norvegicus
How it was run: (§2)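 5×10^6 F98 cells per flask in DMEM with 10% FBS for 24 h. Medium then replaced with compound at the molar concentration matching the stated boron level, and cells held at 37 °C, 5% CO2. Cells washed three times with PBS, detached with trypsin-EDTA and digested in H2SO4/H2O2. Boron in media and cells by DCP-AES; 10^9 cells ≈ 1 g.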

[4] = In Vitro Toxicity measured as the conc. required for 50% reduction in SRBabsorbance by F98 glioma cells; format: functional, Rattus norvegicus
How it was run: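 F98 rat glioma cells, 10,000/well in DMEM with 10% FBS, grown overnight at 37 °C, 5% CO2. Then exposed 24 h to varying compound concentrations. Fixed with cold TCA (1 h, 4 °C), stained 20 min with 0.4% SRB in 1% acetic acid, dye solubilized in 10 mM Tris base, A492 read. Six replicates per concentration, expressed as % untreated control; IC50 = 50% reduction.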

Rattus norvegicus [5] = species: Rattus norvegicus; test: In vitro cellular uptake by F98 glioma cells after 48 hr incubation in the presence of 5.4 micro g of B/mL media concentration; format: functional; how it was run: as §2
Rattus norvegicus [6] = species: Rattus norvegicus; test: In vitro cellular uptake by F98 glioma cells after 24 h incubation in the presence of 5.4 ug of B/mL media concentration; format: functional; how it was run: as §2
Rattus norvegicus [7] = species: Rattus norvegicus; test: In vitro cellular uptake by F98 glioma cells after 48 hr incubation in the presence of 0.5 micro g of B/mL media concentration; format: functional; how it was run: as §2
Rattus norvegicus [8] = species: Rattus norvegicus; test: In vitro cellular uptake by F98 glioma cells after 48 hr incubation in the presence of 5.3 micro g of B/mL media concentration; format: functional; how it was run: as §2
Rattus norvegicus [9] = species: Rattus norvegicus; test: In vitro cellular uptake by F98 glioma cells after 24 h incubation in the presence of 5.3 ug of B/mL media concentration; format: functional; how it was run: as §2
Mus musculus [10] = test: In vivo biodistribution in mice muscle bearing subcutaneous B16 melanomas at the dose of 10 ug/g; format: ADME, organism-based, Muscle tissue
Mus musculus [11] = test: In vivo biodistribution in mice liver bearing subcutaneous B16 melanomas at the dose of 10 ug/g; format: ADME, organism-based
Mus musculus [12] = test: In vivo biodistribution in mice kidney bearing subcutaneous B16 melanomas at the dose of 10 ug/g; format: ADME, organism-based
[13] = In vitro concentration required for 50% reduction in the uptake of [3H]-TdR by F98 glioma cells; format: functional, Rattus norvegicus
Mus musculus [14] = test: In vivo biodistribution in mice blood bearing subcutaneous B16 melanomas at the dose of 10 ug/g; format: ADME, organism-based
Rattus norvegicus [15] = species: Rattus norvegicus; test: In vitro cellular uptake by F98 glioma cells after 24 h incubation in the presence of 0.5 ug of B/mL media concentration; format: functional

Biodistribution (Mus musculus [1]): 22.9 ug of B g-1
IC50 (Nucleic Acid): 115 µM
Biodistribution (Mus musculus [2]): 44 ug of B g-1
Compound: Cl.Cl.Cl.NCCCCN(CCCN)Cc1ccc(B(O)O)cc1
Ccellular [3]: 114 ug of B (g of cells)-1
IC50 [4]: > 5000 µM

Compound: 3-(2-{4-[(4-Amino-butyl)-(3-amino-propyl)-amino]-butyl}-cyclopropyl)-propane-1,2-diol; trihydrochloride
Ccellular (ug of B (g of cells)-1) (Rattus norvegicus [5]): 104
Ccellular (ug of B (g of cells)-1) (Rattus norvegicus [6]): 51
Ccellular (ug of B (g of cells)-1) (Rattus norvegicus [7]): 9

Compound: 3-[2-(4-{(3-Amino-propyl)-[4-(3-amino-propylamino)-butyl]-amino}-butyl)-cyclopropyl]-propane-1,2-diol hydrochloride
Ccellular (ug of B (g of cells)-1) (Rattus norvegicus [8]): 83
Ccellular (ug of B (g of cells)-1) (Rattus norvegicus [7]): 20
Ccellular (ug of B (g of cells)-1) (Rattus norvegicus [9]): 60

IC50 (Nucleic Acid): 105 µM
Compound: NCCCCNCCCN [SPERMIDINE]
IC50 [4]: > 100 µM

IC50 (Nucleic Acid): 3 µM
Compound: NCCCNCCCCNCCCN [SPERMINE]
IC50 [4]: > 100 µM

Biodistribution (Mus musculus [10]): 9.8 ug of B g-1
Biodistribution (Mus musculus [11]): 74.8 ug of B g-1
IC50 (Nucleic Acid): 147 µM
Biodistribution (Mus musculus [12]): 201.3 ug of B g-1
IC50 [13]: 22 µM
Biodistribution (Mus musculus [14]): 9.3 ug of B g-1 and 12.5 ug of B g-1
Compound: N1-(3-Amino-propyl)-N1-(4-cyclopropyl-butyl)-butane-1,4-diamine(B10H10) [listing 1 of 2 here]

Compound: N1-(3-Amino-propyl)-N1-(4-cyclopropyl-butyl)-butane-1,4-diamine(B10H10) [listing 2 of 2 here]
Ccellular (ug of B (g of cells)-1) (Rattus norvegicus [15]): 65
Ccellular (ug of B (g of cells)-1) (Rattus norvegicus [7]): 43

Compound: N*1*-{4-[2-(2-Amino-ethyl)-cyclopropyl]-butyl}-N*1*-(3-amino-propyl)-butane-1,4-diamine; trihydrochloride
Ccellular (ug of B (g of cells)-1) (Rattus norvegicus [5]): 116
Ccellular (ug of B (g of cells)-1) (Rattus norvegicus [6]): 51
Ccellular (ug of B (g of cells)-1) (Rattus norvegicus [7]): 19

Compound: N,N'-Bis-(3-amino-propyl)-N-(4-cyclopropyl-butyl)-butane-1,4-diamine hydrochloride
Ccellular (ug of B (g of cells)-1) (Rattus norvegicus [7]): 64

Compound: N-{4-[2-(2-Amino-ethyl)-cyclopropyl]-butyl}-N,N'-bis-(3-amino-propyl)-butane-1,4-diamine hydrochloride
Ccellular (ug of B (g of cells)-1) (Rattus norvegicus [8]): 229
Ccellular (ug of B (g of cells)-1) (Rattus norvegicus [7]): 15
Ccellular (ug of B (g of cells)-1) (Rattus norvegicus [9]): 82
